Measurements pooled from the literature.

CC(C)[C@H](NC(=O)[C@H](Cc1cscn1)NC(=O)CCc1ccccc1)C(=O)N[C@@H](CCCNC(=N)N)C(=O)c1nc2ccccc2s1
solubility (PBS; 90 min, pH 7.4): > 10 µM

COc1ccc2cc3n(c(=O)c2c1OC)CCc1cc2c(cc1-3)OCO2
solubility (water; 24 h, 25 °C): < 0.05 µg/mL

O=[N+]([O-])c1ccc(/C=N/c2c(-c3ccccc3)nc3ccc(Cl)cn23)cc1
solubility (aqueous buffer; pH 7): 25 µg/mL

Cn1cnc2ccc(Nc3c(F)ccc(NS(=O)(=O)N4CC(F)C4)c3Cl)c(Cl)c2c1=O
solubility (aqueous buffer; pH 2.05): 2 µg/mL

C/C(=N/c1ccc(/N=C/c2ccc(/C=N/c3ccc(/N=C(/C)N(C)C)cc3)cc2)cc1)N(C)C
solubility (shake flask; PBS; pH 7.4, 25 °C): 0.38 µg/mL

Cc1cc(C)c2nc(-c3ccncc3)cc(C(=O)NCCCn3ccnc3)c2c1
solubility (PBS): > 20 µM

CC(=Nc1ccc(N=Cc2ccc3[nH]cnc3c2)cc1)N(C)C
solubility (shake flask; PBS; 24 h, pH 7.4, 25 °C): ~20 µg/mL

O=C(C=Cc1ccccc1)Nc1cc(-c2ccnc(N3CCC(O)CC3)c2)ccn1
solubility (water; pH 7.4): ~115 µg/mL

Cc1c(C(=O)O)ccc2c3n(nc12)[C@@H]1[C@H](C3)N(CC2CC2)[C@@]2(C(=O)Nc3cc(Cl)ccc32)[C@H]1c1cccc(Cl)c1F
solubility (aqueous buffer; pH 6.8): < 1 µg/mL

Cn1cncc1[C@@](N)(c1ccc(Cl)cc1)c1ccc2c(c1)c(-c1cccc(Cl)c1)cc(=O)n2C
solubility (simulated gastric fluid; pH 1.02, 25 °C, acidic): > 3750 µg/mL

O=[N+]([O-])c1cccc(/C=N/c2c(-c3ccccc3)nc3ccc(Cl)cn23)c1
solubility (aqueous buffer; pH 7): 25 µg/mL

CCCc1cc(C(=O)OC)c(NC(=O)C2CCN(C(C)=O)CC2)s1
solubility (PBS): > 20 µM
